# Data as given in ChEMBL document CHEMBL2176880 (J Med Chem, 2012).
# Key:
# [1] = Drug metabolism in human liver microsomes at 5 uM after 15 mins; type: ADME, Microsome; details: read-out: Drug metabolism
# Summary of the method: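 Compound at 5 μM incubated 15 min with human liver microsomes; read-out is % of compound metabolized. Values are the mean of at least two experiments.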
# [2] = Drug metabolism in mouse liver microsomes at 5 uM after 15 mins; type: ADME, Microsome; details: read-out: Drug metabolism
# [3] = target: T1, Metabotropic glutamate receptor 2 (Homo sapiens, UniProt Q14416); experiment: Positive allosteric modulator activity at human mGlu2R expressed in CHO cells incubated for 30 mins by [35S]GTPgammaS binding assay; type: functional, cell-based
# Target sequence in this assay (Q14416 whole entry): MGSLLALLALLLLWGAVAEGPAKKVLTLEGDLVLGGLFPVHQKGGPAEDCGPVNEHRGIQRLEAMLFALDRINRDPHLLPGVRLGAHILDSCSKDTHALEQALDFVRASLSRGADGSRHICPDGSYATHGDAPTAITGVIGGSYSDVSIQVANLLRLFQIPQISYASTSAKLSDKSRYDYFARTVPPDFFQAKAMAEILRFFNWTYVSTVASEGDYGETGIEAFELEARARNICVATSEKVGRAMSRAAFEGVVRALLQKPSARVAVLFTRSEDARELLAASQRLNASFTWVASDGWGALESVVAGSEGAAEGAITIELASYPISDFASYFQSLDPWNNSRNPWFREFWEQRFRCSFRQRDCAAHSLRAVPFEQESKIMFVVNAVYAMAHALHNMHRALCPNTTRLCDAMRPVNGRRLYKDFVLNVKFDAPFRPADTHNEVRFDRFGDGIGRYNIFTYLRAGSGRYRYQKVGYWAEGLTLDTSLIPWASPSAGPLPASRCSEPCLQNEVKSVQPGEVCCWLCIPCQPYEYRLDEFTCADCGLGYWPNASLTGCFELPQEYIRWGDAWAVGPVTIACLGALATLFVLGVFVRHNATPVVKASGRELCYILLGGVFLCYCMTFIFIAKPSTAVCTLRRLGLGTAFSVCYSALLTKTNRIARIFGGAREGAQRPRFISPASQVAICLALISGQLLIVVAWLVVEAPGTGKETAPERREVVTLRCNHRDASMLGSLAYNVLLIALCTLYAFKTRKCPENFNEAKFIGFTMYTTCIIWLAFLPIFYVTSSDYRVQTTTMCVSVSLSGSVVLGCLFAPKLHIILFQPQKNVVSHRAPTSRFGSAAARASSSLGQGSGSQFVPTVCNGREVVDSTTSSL
# [4] = target: T1, Metabotropic glutamate receptor 2; experiment: Positive allosteric modulator activity at human mGlu2R expressed in CHO cells incubated for 30 mins by [35S]GTPgammaS binding assay relative to control; type: functional, cell-based
# Target sequence in this assay (Q14416 19-872 limits assumed): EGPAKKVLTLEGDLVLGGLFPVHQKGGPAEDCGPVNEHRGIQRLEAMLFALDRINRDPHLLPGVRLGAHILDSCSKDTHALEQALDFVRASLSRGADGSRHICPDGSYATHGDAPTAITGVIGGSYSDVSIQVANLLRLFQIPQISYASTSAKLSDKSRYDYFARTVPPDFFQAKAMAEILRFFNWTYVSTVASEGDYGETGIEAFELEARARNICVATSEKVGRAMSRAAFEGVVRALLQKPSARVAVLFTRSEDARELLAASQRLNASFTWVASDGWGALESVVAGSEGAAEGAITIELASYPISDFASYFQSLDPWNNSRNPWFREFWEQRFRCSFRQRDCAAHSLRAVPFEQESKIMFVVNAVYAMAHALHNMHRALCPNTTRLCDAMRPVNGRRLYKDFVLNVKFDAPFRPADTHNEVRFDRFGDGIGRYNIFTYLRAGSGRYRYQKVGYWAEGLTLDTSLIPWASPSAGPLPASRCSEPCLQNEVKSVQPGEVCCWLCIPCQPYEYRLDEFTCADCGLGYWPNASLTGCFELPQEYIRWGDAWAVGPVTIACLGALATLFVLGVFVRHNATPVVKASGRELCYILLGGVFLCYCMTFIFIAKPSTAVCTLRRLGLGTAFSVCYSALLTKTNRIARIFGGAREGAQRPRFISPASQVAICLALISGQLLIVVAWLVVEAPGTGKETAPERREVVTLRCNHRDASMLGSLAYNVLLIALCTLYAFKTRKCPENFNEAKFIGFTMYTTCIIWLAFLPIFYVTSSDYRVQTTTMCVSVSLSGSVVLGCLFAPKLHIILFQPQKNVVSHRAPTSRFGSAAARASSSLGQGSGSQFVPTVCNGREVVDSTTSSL
# [5] = Drug level in Swiss mouse brain at 10 mg/kg, sc administered as single dose measured 1 hr post dose; type: ADME, organism-based; parameters: dose 10 mg/kg, route subcutaneous; details: read-out: Drug uptake
# Summary of the method: (§1)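 Swiss mice given a single 10 mg/kg sc dose at 1 mg/mL in 20% HP-β-CD + HCl solution, pH 4. Brain and plasma levels taken 1 h post dose. Values are geometric means of at least two runs.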
# [6] = Ratio of drug level in brain to plasma in Swiss mouse at 10 mg/kg, sc administered as single dose measured 1 hr post dose; type: ADME, organism-based; parameters: dose 10 mg/kg, route subcutaneous; details: read-out: BPR; summary of the method: as §1
# [7] = Plasma concentration in Swiss mouse at 10 mg/kg, sc administered as single dose measured 1 hr post dose; type: ADME, organism-based; parameters: dose 10 mg/kg, route subcutaneous; summary of the method: as §1
# hERG = hERG (Homo sapiens, UniProt Q12809); experiment: Inhibition of human ERG expressed in HEK293 cells at 3 uM by patch clamp assay; type: cell-based; details: HEK293 cells expressing hERG
# hERG, sequence (Q12809 whole entry): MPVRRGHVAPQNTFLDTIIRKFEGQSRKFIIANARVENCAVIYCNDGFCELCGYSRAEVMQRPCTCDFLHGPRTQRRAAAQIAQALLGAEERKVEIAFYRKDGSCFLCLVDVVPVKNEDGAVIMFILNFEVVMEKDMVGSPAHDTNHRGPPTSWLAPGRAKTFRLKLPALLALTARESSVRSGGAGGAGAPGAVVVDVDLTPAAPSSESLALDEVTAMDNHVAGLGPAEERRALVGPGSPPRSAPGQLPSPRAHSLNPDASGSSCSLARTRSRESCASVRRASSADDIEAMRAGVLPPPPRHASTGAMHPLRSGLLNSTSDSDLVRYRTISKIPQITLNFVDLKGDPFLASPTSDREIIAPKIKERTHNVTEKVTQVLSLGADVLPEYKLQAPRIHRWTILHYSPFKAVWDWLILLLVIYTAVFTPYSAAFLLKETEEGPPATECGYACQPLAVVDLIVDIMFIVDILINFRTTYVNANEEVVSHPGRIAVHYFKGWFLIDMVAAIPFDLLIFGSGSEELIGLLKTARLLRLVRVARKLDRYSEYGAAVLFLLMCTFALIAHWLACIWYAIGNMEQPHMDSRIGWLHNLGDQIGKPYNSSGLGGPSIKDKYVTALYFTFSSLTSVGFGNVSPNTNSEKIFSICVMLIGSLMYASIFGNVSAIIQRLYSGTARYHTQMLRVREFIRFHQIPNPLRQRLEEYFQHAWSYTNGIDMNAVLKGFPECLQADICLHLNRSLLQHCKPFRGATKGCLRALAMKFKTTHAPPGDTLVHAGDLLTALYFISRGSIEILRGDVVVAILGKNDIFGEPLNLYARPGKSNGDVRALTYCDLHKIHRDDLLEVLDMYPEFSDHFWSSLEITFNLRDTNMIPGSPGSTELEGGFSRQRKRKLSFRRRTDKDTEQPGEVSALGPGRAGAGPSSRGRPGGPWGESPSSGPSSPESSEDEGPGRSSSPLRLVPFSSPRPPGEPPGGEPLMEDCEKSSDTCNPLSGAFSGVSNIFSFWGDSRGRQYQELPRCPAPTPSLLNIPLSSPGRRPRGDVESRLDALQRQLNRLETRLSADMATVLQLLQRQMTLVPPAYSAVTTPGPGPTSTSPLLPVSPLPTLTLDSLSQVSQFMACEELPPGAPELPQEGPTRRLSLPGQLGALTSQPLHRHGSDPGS
# Summary of the method: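 HEK293 cells stably expressing hERG, whole-cell currents recorded by automated patch clamp in extracellular solution (mM: 150 NaCl, 4 KCl, 1 MgCl2, 1.8 CaCl2, 10 HEPES, 5 glucose, pH 7.4). Vehicle (0.1% DMSO) applied for 5 min, then compound at 0.1, 0.3 and 3 μM, each applied twice (n = 3). Effect taken after 5 min as the mean current of three pulses; residual current compared with vehicle.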
# [8] = Volume of distribution at steady state in Sprague-Dawley rat at […], iv or 10 mg/kg, po; type: ADME, organism-based; details: in vivo, read-out: Vdss
# [9] = AUC (0 to infinity) in Sprague-Dawley rat at 10 mg/kg, po; type: ADME, organism-based; parameters: time infinity, dose 10 mg/kg, route oral; details: plasma
# [10] = Clearance in Sprague-Dawley rat at […], iv; type: ADME, organism-based; parameters: dose 2.5 mg/kg, route intravenous; details: in vivo
# [11] = Tmax in Sprague-Dawley rat at […], iv or 10 mg/kg, po; type: ADME, organism-based; details: in vivo
# [12] = Cmax in Sprague-Dawley rat at […], iv or 10 mg/kg, po; type: ADME, organism-based; details: in vivo
# [13] = Oral bioavailability in Sprague-Dawley rat at 10 mg/kg; type: ADME, organism-based; details: in vivo
# [14] = Half life in Sprague-Dawley rat at […], iv; type: ADME, organism-based; parameters: dose 2.5 mg/kg, route intravenous; details: in vivo
SMILES,"metabolised at […], 5 µM [1] [%]","metabolised at […], 5 µM [2] [%]",EC50 [3] [nM],Emax [4] [%],concentration at 1 h [5] [ng/mL],Kp at 1 h [6],concentration at 1 h [7] [ng/mL],Vd [8] [L/kg],AUC(0-inf) [9] [ng·h/mL],clearance [10] [mL/min/kg],Tmax [11] [h],Cmax [12] [ng/mL],bioavailability [13] [%],half-life [14] [min],inhibition at 3 µM (hERG) [%]
COCc1nnc2c(C#N)c(N3CCC(c4ccccc4)CC3)ccn12,12,31,468,196,–,–,–,–,–,–,–,–,–,–,–
FC(F)(F)C1(c2ccccc2)CCN(c2ccn3c(CC4CC4)nnc3c2Cl)CC1,56,41,–,243,–,1.6,–,5.1,1160,77,1.3,289,53,126,42
N#Cc1c(N2CCC(c3ccccc3)CC2)ccn2c(CN3CCCC3)nnc12,38,88,1120,240,–,–,–,–,–,–,–,–,–,–,–
Clc1c(N2CCN(c3ccccc3)CC2)ccn2c(CC3CC3)nnc12,62,53,944,308,–,–,–,–,–,–,–,–,–,–,–
CCCc1cnc2c(C#N)c(N3CCC(c4ccccc4)CC3)ccn12,74,81,–,254,–,–,–,–,–,–,–,–,–,–,–
N#Cc1c(N2CCC(c3ccccc3)CC2)ccn2c(CC(F)(F)F)cnc12,24,41,125,259,–,–,–,–,–,–,–,–,–,–,–
CCc1cnc2c(C#N)c(N3CCC(c4ccccc4)CC3)ccn12,74,82,–,225,–,–,–,–,–,–,–,–,–,–,–
CCc1nnc2c(C#N)c(N3CCC(c4ccccc4)CC3)ccn12,11,7,–,247,135,0.2,672,–,–,–,–,–,–,–,20
FC(F)(F)Cc1nnc2c(Cl)c(N3CCC(F)(c4ccccc4)CC3)ccn12,39,25,–,310,–,1.4,–,1.9,5990,18,1.7,807,63,156,42
CCc1nnc2c(Cl)c(N3CCC(c4ccccc4)CC3)ccn12,57,39,386,262,–,–,–,–,–,–,–,–,–,–,43
CC(C)(C)c1nnc2c(C#N)c(N3CCC(c4ccccc4)CC3)ccn12,–,–,1230,207,–,–,–,–,–,–,–,–,–,–,–
CCCc1nnc2c(C#N)c(N3CCC(c4ccccc4)CC3)ccn12,25,40,299,272,–,–,–,–,–,–,–,–,–,–,–

# The next lines start with results.
"metabolised at […], 5 µM [1] [%]","metabolised at […], 5 µM [2] [%]",EC50 [3] [nM],Emax [4] [%],concentration at 1 h [5] [ng/mL],Kp at 1 h [6],concentration at 1 h [7] [ng/mL],Vd [8] [L/kg],AUC(0-inf) [9] [ng·h/mL],clearance [10] [mL/min/kg],Tmax [11] [h],Cmax [12] [ng/mL],bioavailability [13] [%],half-life [14] [min],SMILES,inhibition at 3 µM (hERG) [%]
52,86,149,278,–,–,–,–,–,–,–,–,–,–,FC(F)(F)c1c(N2CCc3ccccc3C2)ccn2c(CC3CC3)nnc12,–
56,–,–,343,3830,1.4,2660,–,–,–,–,–,–,–,Clc1c(N2CCC(c3ccccc3)CC2)ccn2c(CC3CC3)nnc12,99
18,13,–,292,–,–,–,–,–,–,–,–,–,–,FC(F)(F)c1c(N2CCC(F)(c3ccccc3)CC2)ccn2c(CC3CC3)nnc12,84
38,72,1230,175,–,–,–,–,–,–,–,–,–,–,FC(F)(F)c1c(N2CCC(c3ccccc3)C2)ccn2c(CC3CC3)nnc12 (racemic),–
9,10,–,277,–,–,–,–,–,–,–,–,–,–,N#Cc1c(N2CCC(c3ccccc3)CC2)ccn2c(CC(F)(F)F)nnc12,33
50,89,400,330,–,–,–,–,–,–,–,–,–,–,FC(F)(F)c1c(N2Cc3ccccc3C2)ccn2c(CC3CC3)nnc12,–
33,54,–,364,–,–,–,–,–,–,–,–,–,–,CCCCc1nnc2c(C(F)(F)F)c(N3CCC(c4ccccc4)CC3)ccn12,91
6,25,–,278,–,–,–,–,–,–,–,–,–,–,N#Cc1c(N2CCC(c3ccccc3)CC2)ccn2c(CC3CC3)nnc12,–
29,42,116,334,–,1.3,–,1.4,1010,53,0.7,359,35,114,CCc1nnc2c(C(F)(F)F)c(N3CCC(c4ccccc4)CC3)ccn12,36
31,78,519,268,–,–,–,–,–,–,–,–,–,–,FC(F)(F)c1c(N2CCC(c3cccnc3)CC2)ccn2c(CC3CC3)nnc12,–
2,16,10,306,–,–,–,–,–,–,–,–,–,–,Fc1ccc(C2CCN(c3ccn4c(CC5CC5)nnc4c3C(F)(F)F)CC2)c(F)c1,91
13,8,55,300,2090,1.8,1160,–,–,–,–,–,–,–,FC(F)(F)Cc1nnc2c(Cl)c(N3CCC(c4ccccc4)CC3)ccn12,71
